Experimental data gathered from unrelated publications.
Lines come from different studies, so protocols differ.
DRD3: D(3) dopamine receptor (DRD3, Homo sapiens, UniProt P35462)
SLC6A3: Sodium-dependent dopamine transporter (SLC6A3, Homo sapiens, UniProt Q01959)
CA12: Carbonic anhydrase 12 (CA12, Homo sapiens, UniProt O43570)
CASP3: Caspase-3 (CASP3, Homo sapiens, UniProt P42574)

SMILES | target | read-out | action | technique | setting | Ki
CC(C)(COP(=O)(O)OP(=O)(O)OC[C@H]1O[C@@H](n2cnc3c(N)ncnc32)[C@H](O)[C@@H]1OP(=O)(O)O)[C@@H](O)C(=O)NCCC(=O)NCCS | Histone acetyltransferase type B catalytic subunit (Homo sapiens, UniProt O14929) | enzyme activity | inhibitor | radiometric | – | 41500 nM
O=C1c2ccccc2CCCN1CCCCN1CCN(c2ccccn2)CC1 | DRD3 | ligand displacement | – | radioligand | – | 3 nM
O=C(O[C@@H]1Cc2c(O)cc(O[C@H]3O[C@H](CO)[C@@H](O)[C@H](O)[C@H]3O)cc2O[C@@H]1c1cc(O)c(O)c(O)c1)c1cc(O)c(O)c(O)c1 | Maltase-glucoamylase (Homo sapiens, UniProt O43451) | enzyme activity | inhibitor | – | – | 7880 nM
CC1Cc2ccccc2N1C(=O)c1nc2ccccc2s1 (stereo not shown) | DRD3 | ligand displacement | – | radioligand | cell membranes | 14400 nM
CCCC[C@H](NC(=O)[C@H](C)c1c(C)[nH]c2ccc(O)cc12)c1ncc(-c2cc3ccccc3nc2OC)[nH]1 | Prostaglandin F2-alpha receptor (PTGFR, Homo sapiens, UniProt P43088) | cell-free assay | – | – | – | 8980 nM
COc1cccc(CCC2=NCCN2CCc2ccccc2)c1 | DRD3 | ligand displacement | – | radioligand | – | > 10000 nM
CN(CC[C@@H]1C[C@H]1CNC(=O)c1cc2ccccc2[nH]1)[C@@H]1Cc2cccc3[nH]c(=O)n(c23)C1 | DRD3 | ligand displacement | – | radioligand | cell membranes | 398 nM
CCCCN1CCC(COC(=O)c2ccc(N)c(OCF)c2)CC1 | SLC6A3 | cell-free assay | – | radioligand | – | > 10000 nM
NS(=O)(=O)c1ccc(-n2nccc2-c2ccc(N3CCOCC3)cc2)cc1 | CA12 | enzyme activity | inhibitor | stopped-flow | – | 344 nM
CCN(CC)c1ccc(C2Nc3ccc(C(=O)c4ccccc4)cc3NC3=C2C(=O)CC(C)(C)C3)cc1 (stereo not shown) | SLC6A3 | cell-free assay | – | radioligand | – | > 10000 nM
NS(=O)(=O)c1ccc(-n2nccc2-c2ccc(N3CCCCC3)cc2)cc1 | CA12 | enzyme activity | inhibitor | stopped-flow | – | 298 nM
CCc1nc2cc(OCCCCN3CCC(c4cccc(Cl)c4Cl)CC3)ccc2s1 | SLC6A3 | ligand displacement | – | radioligand | – | 4000 nM
O=c1c(O)c(-c2ccc(O)c(O)c2)oc2cc(O)cc(O)c12 | CASP3 | enzyme activity | inhibitor | fluorescence | – | 96400 nM
CC1Cc2ccccc2N1C(=O)NCCCCN(C)[C@@H]1Cc2cccc3[nH]c(=O)n(c23)C1 (mixture of isomers) | DRD3 | ligand displacement | – | radioligand | cell membranes | 139 nM
CC/C(=C(/c1ccc(O)cc1)c1ccc(OCCN)cc1)c1ccc(O)cc1 | Aromatase (CYP19A1, Homo sapiens, UniProt P11511) | enzyme activity | inhibitor | fluorescence | – | 20 nM
Oc1cccc(CCC2=NCCN2Cc2ccccc2)c1 | DRD3 | ligand displacement | – | radioligand | – | 1260 nM
Cc1nc2cc(OCCCCN3CCN(c4cccc(Cl)c4Cl)CC3)ccc2s1 | SLC6A3 | ligand displacement | – | radioligand | – | 690 nM
CN(CCCCNC(=O)c1nc2ccccc2s1)[C@@H]1Cc2cccc3[nH]c(=O)n(c23)C1 | DRD3 | ligand displacement | – | radioligand | cell membranes | 403 nM
O=c1cc(-c2ccc(O)c(O)c2)oc2cc(O)cc(O)c12 | CASP3 | enzyme activity | inhibitor | fluorescence | – | 181000 nM
